Measured values taken from ChEMBL document CHEMBL1157359, “Binding of ceftobiprole and comparators to the penicillin-binding proteins of Escherichia coli, Pseudomonas aeruginosa, Staphylococcus aureus, and Streptococcus pneumoniae” (Antimicrob Agents Chemother, 2007).
≈ marks a conversion by molar mass, not a printed value.

Assays:
[1] = biological target: T1, Penicillin-binding protein 1 (Staphylococcus aureus, UniProt Q53725); assay: Inhibition of bocillin FL binding to methicillin-susceptible Staphylococcus aureus ATCC 29213 penicillin-binding protein 1
T1 sequence (Q53725 whole entry): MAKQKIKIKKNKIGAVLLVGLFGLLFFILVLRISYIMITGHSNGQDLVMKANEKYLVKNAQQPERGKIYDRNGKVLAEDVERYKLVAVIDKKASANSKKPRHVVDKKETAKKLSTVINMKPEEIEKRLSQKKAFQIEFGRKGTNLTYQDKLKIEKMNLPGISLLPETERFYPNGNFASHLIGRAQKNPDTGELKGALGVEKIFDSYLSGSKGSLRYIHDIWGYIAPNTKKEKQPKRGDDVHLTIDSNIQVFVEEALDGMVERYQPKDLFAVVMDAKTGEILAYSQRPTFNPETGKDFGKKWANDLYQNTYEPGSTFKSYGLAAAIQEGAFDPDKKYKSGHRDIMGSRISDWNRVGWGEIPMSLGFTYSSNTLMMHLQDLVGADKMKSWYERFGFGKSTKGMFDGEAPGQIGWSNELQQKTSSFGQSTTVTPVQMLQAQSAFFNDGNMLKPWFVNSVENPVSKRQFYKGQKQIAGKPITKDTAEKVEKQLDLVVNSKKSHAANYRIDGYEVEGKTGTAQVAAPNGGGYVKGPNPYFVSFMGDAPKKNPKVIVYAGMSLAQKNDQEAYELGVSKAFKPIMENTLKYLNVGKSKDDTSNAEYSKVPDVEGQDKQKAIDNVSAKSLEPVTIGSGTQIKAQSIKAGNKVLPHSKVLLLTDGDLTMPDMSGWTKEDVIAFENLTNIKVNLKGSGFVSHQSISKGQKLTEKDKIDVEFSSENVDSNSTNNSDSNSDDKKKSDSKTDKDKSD
Procedure, shortened: (§1)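 Isolated S. aureus ATCC 29213 PBPs exposed to drug over 0.001 μg/ml to 50 μg/ml, followed by Bocillin FL labeling and fluorescence imaging. IC50 is 50% inhibition of Bocillin FL binding relative to no-drug control.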

[2] = Inhibition of bocillin FL binding to penicillin-susceptible Streptococcus pneumoniae OC 8865 penicillin-binding protein 3
Procedure, shortened: (§2)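 Whole S. pneumoniae cells were used rather than isolated membranes. Cells were competed with drug and then labeled with Bocillin FL, and PBP bands were visualized by fluorescence imaging. IC50 is the drug concentration that inhibits Bocillin FL binding to each PBP by 50% relative to a no-drug control.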

[3] = biological target: T2, Penicillin-binding protein 3 (Staphylococcus aureus, UniProt Q5D1F0); assay: Inhibition of bocillin FL binding to methicillin-susceptible Staphylococcus aureus ATCC 29213 penicillin-binding protein 3; procedure, shortened: as §1
T2 sequence (Q5D1F0 whole entry): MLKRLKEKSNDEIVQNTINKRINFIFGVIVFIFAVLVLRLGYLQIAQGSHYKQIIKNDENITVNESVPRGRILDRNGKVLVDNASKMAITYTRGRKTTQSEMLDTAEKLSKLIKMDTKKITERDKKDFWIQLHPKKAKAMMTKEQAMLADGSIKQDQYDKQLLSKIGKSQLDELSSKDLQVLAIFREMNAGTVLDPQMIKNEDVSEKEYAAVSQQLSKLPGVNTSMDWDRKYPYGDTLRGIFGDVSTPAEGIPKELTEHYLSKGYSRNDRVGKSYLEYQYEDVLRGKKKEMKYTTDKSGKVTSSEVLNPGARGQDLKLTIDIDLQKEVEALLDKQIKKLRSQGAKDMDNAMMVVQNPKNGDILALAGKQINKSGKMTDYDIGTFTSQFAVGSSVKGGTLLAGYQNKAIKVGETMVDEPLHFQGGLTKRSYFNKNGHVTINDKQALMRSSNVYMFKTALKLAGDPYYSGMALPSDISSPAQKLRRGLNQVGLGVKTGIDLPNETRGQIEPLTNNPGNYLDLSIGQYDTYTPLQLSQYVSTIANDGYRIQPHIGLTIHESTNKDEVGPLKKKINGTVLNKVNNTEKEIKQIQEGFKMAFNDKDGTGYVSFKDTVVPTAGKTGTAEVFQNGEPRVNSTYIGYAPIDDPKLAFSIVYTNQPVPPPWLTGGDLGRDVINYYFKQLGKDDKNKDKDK

[4] = Inhibition of bocillin FL binding to penicillin-susceptible Streptococcus pneumoniae OC 8865 penicillin-binding protein 2x; procedure, shortened: as §2
[5] = Inhibition of bocillin FL binding to penicillin-resistant Streptococcus pneumoniae OC 8819 penicillin-binding protein 1b; procedure, shortened: as §2
[6] = Inhibition of bocillin FL binding to penicillin-resistant Streptococcus pneumoniae OC 8819 penicillin-binding protein 2a; procedure, shortened: as §2
[7] = biological target: T3, Penicillin-binding protein 4 (Staphylococcus aureus, UniProt P72355); assay: Inhibition of bocillin FL binding to methicillin-susceptible Staphylococcus aureus ATCC 29213 penicillin-binding protein 4; procedure, shortened: as §1
T3 sequence (P72355 whole entry): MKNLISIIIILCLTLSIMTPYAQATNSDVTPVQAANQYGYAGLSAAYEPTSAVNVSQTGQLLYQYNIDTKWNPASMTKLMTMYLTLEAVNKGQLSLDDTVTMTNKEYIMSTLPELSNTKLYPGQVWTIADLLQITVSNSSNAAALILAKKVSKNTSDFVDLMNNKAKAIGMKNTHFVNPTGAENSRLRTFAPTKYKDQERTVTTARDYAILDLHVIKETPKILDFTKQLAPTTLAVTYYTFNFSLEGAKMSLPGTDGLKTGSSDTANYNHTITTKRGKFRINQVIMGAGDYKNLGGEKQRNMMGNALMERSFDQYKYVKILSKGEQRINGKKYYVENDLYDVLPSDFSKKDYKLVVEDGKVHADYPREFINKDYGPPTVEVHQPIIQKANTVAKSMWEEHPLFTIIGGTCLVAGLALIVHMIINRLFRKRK

[8] = Inhibition of bocillin FL binding to Pseudomonas aeruginosa PAO1 penicillin-binding protein 4
Procedure, shortened: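 P. aeruginosa PAO1 PBPs were isolated and competed with 10 drug concentrations from 0.06 μg/ml to 32 μg/ml before Bocillin FL labeling. Bands were detected by fluorescence imaging. IC50 was taken as 50% inhibition of Bocillin FL binding versus the no-drug sample.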

[9] = Inhibition of bocillin FL binding to Pseudomonas aeruginosa PAO1 penicillin-binding protein 5/6
Procedure, shortened: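 Isolated P. aeruginosa PAO1 PBPs; drug added at 10 concentrations, 0.06 μg/ml to 32 μg/ml, before Bocillin FL labeling. Labeled PBPs imaged. IC50 is the drug level cutting Bocillin FL binding by 50% versus a no-drug sample.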

CO/N=C(\C(=O)N[C@@H]1C(=O)N2C(C(=O)O)=C(CSc3nc(=O)c(O)nn3C)CS[C@H]12)c1csc(N)n1 (stereo in doubt) [CEFTRIAXONE]
IC50 [1]: 902 nM | IC50 [2]: 0.02 µg/mL (≈ 0.0361 µM) | IC50 [3]: 1800 nM | IC50 [4]: 0.03 µg/mL (≈ 0.0541 µM) | IC50 [5]: 0.02 µg/mL (≈ 0.0361 µM) | IC50 [6]: 0.5 µg/mL (≈ 0.902 µM) | IC50 [7]: 18000 nM

CC(C)(O/N=C(\C(=O)N[C@@H]1C(=O)N2C(C(=O)[O-])=C(C[n+]3ccccc3)CS[C@H]12)c1csc(N)n1)C(=O)O [CEFTAZIDIME]
IC50 [8]: 2 µg/mL (≈ 3.66 µM) | IC50 [9]: > 32 µg/mL

Nc1nc(/C(=N/O)C(=O)N[C@@H]2C(=O)N3C(C(=O)O)=C(/C=C4\CCN([C@@H]5CCNC5)C4=O)CS[C@H]23)ns1 [CEFTOBIPROLE]
IC50 [1]: 187 nM | IC50 [2]: 0.02 µg/mL (≈ 0.0374 µM) | IC50 [3]: 93.5 nM | IC50 [4]: 0.01 µg/mL (≈ 0.0187 µM) | IC50 [8]: 0.2 µg/mL (≈ 0.374 µM) | IC50 [9]: > 32 µg/mL | IC50 [6]: 0.1 µg/mL (≈ 0.187 µM) | IC50 [7]: 1870 nM
